Experimental data reported in ChEMBL document CHEMBL1154688, “Selective Kv1.5 blockers: development of (R)-1-(methylsulfonylamino)-3-[2-(4-methoxyphenyl)ethyl]-4-(4-methoxyphenyl)-2-imidazolidinone (KVI-020/WYE-160020) as a potential treatment for atrial arrhythmia” (J Med Chem, 2009).
Values after ≈ are worked out from the molar mass of the structure shown.

Key:
[1] = molecular target: Potassium voltage-gated channel subfamily A member 5 (Homo sapiens, UniProt P22460); experiment: Inhibition of human Kv1.5 expressed in CHO cells by patch-clamp technique; type: cell-based
Chain of Potassium voltage-gated channel subfamily A member 5 (P22460 whole entry): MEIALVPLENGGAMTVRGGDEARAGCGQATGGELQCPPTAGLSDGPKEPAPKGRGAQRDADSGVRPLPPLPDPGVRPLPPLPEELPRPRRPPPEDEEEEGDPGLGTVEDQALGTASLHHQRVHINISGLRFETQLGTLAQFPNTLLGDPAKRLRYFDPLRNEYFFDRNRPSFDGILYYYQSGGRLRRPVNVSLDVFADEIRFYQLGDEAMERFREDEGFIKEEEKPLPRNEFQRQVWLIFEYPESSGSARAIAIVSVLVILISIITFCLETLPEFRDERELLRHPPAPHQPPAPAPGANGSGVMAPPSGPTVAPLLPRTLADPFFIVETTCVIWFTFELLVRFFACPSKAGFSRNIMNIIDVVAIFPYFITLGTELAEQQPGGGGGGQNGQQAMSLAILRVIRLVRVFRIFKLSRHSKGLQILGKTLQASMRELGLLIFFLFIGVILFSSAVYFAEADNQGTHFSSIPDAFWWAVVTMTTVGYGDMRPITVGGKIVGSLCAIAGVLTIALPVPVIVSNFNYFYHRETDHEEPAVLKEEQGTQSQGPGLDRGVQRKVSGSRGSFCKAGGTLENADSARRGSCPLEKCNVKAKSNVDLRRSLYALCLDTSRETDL
How it was run: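 Human Kv1.5 stably expressed in CHO cells. IC50 was determined by automated patch clamp on the IonWorks platform.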

[2] = Aqueous solubility at pH 7.4 by direct UV method; type: physicochemical; settings: aqueous medium
How it was run: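 Solubility measured in pH 7.4 buffer with direct UV read-out.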

[3] = Metabolic stability in human liver microsomes assessed as half life; type: ADME, Microsome
How it was run: (§1)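 Test compound at 1 μM incubated with 1 mg/mL male beagle dog or male human liver microsomal protein. Half-life was determined from compound loss.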

CYP3A4 = CYP3A4 (Homo sapiens, UniProt P08684); experiment: Inhibition of CYP3A4 at 3 uM by fluorescent method; type: ADME
Chain of CYP3A4 (P08684 whole entry): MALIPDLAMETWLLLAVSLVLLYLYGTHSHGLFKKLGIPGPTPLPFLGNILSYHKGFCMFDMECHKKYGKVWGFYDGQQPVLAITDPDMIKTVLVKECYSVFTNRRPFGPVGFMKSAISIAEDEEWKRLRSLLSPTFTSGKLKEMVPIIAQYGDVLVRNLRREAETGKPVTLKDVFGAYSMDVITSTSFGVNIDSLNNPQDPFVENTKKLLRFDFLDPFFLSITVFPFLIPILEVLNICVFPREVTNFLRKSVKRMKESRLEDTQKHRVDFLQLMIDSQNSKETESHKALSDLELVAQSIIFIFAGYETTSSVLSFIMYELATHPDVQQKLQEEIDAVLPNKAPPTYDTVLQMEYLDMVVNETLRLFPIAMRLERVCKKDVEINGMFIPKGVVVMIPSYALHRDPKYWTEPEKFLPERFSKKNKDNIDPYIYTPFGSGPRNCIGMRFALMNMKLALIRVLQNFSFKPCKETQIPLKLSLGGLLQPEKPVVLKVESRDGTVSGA
How it was run: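 CYP3A4 inhibition measured by a fluorescent method.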

[4] = molecular target: Voltage-gated inwardly rectifying potassium channel KCNH2 (Homo sapiens, UniProt Q12809); experiment: Inhibition of human ERG by patch-clamp technique
Chain of Voltage-gated inwardly rectifying potassium channel KCNH2 (Q12809 whole entry): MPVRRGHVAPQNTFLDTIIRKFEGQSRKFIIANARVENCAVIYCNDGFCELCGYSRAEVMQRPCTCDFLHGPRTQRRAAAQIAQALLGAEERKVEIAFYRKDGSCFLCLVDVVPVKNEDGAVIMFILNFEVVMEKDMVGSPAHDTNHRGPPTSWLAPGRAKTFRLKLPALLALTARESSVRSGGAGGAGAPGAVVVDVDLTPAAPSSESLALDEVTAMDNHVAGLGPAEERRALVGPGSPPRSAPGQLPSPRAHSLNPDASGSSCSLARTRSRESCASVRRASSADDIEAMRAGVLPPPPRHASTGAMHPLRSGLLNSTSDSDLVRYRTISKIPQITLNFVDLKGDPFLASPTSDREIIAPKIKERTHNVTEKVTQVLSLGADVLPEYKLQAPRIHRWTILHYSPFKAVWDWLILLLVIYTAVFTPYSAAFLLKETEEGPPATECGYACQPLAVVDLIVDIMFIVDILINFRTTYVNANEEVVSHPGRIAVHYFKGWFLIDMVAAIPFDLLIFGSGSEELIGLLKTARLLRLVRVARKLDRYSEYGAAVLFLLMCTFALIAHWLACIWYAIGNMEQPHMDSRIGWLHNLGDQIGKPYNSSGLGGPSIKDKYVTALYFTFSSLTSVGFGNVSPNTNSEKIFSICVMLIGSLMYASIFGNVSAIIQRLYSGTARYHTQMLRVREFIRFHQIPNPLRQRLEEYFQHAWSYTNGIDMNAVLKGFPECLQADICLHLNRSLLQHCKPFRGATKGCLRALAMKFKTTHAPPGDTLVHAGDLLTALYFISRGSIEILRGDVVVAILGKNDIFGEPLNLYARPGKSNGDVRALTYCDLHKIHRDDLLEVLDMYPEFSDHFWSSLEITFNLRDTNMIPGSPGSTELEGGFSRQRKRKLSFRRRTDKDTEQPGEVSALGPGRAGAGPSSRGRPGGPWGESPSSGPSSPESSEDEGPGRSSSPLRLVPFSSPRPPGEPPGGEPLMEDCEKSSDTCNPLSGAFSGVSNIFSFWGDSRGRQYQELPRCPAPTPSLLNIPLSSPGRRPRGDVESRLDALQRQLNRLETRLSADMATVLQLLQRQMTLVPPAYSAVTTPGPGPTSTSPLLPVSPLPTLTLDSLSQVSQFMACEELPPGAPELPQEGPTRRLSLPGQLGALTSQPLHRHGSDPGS

[5] = molecular target: Sodium channel protein type 5 subunit alpha (Homo sapiens, UniProt Q14524); experiment: Inhibition of Nav1.5 expressed in CHO cells by patch-clamp technique; type: cell-based
How it was run: (§2)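 Electrophysiology IC50 measured in stably transfected cell lines: CHO for Nav1.5, Kv1.1, Kv1.3 and Kv4.3, and HEK for Cav1.3 and Cav1.2.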

[6] = molecular target: Potassium voltage-gated channel subfamily A member 1 (Homo sapiens, UniProt Q09470); experiment: Inhibition of Kv1.1 expressed in CHO cells by patch-clamp technique; type: cell-based; how it was run: as §2
[7] = molecular target: Potassium voltage-gated channel subfamily A member 3 (Homo sapiens, UniProt P22001); experiment: Inhibition of Kv1.3 expressed in CHO cells by patch-clamp technique; type: cell-based; how it was run: as §2
[8] = molecular target: T1, A-type voltage-gated potassium channel KCND3 (Homo sapiens, UniProt Q9UK17); experiment: Inhibition of Kv4.3 expressed in CHO cells by patch-clamp technique; type: cell-based; how it was run: as §2
T1 sequence (Q9UK17 whole entry): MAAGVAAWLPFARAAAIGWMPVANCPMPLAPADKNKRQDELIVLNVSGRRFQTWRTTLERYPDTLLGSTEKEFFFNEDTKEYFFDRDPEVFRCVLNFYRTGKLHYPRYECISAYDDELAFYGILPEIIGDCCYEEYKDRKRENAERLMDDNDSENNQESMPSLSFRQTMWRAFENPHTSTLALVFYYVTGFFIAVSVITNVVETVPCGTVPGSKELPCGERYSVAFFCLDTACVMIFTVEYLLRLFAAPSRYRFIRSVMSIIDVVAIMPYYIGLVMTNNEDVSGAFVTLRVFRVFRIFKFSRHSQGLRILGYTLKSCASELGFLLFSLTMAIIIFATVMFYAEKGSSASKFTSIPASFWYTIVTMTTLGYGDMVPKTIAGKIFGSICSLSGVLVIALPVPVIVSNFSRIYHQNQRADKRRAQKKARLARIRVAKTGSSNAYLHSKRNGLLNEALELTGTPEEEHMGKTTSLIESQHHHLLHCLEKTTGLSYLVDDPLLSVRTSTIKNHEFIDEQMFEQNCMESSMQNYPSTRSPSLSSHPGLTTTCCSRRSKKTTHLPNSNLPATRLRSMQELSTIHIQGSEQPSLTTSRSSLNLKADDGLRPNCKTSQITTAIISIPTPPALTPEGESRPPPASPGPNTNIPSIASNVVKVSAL

[9] = Metabolic stability in Beagle dog liver microsomes assessed as half life; type: ADME, Canis lupus familiaris, Microsome; how it was run: as §1
Cytochrome P450 3A4 = Cytochrome P450 3A4 (Homo sapiens, UniProt P08684); experiment: Inhibition of CYP3A4 in human liver microsomes; type: ADME, Microsome
Chain of Cytochrome P450 3A4 (P08684 whole entry): as the sequence (P08684 whole entry) above
How it was run: (§3)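 Reversible inhibition assayed in human liver microsomes at 0.2 mg/mL protein with probe substrates. CYP3A4 used 2.5 μM midazolam and, separately, 50 μM testosterone. CYP2D6 used 10 μM bufuralol. CYP2C9 used 10 μM diclofenac. IC50 was determined.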

Cytochrome P450 2D6 = Cytochrome P450 2D6 (Homo sapiens, UniProt P10635); experiment: Inhibition of CYP2D6 in human liver microsomes; type: ADME, Microsome; how it was run: as §3
Chain of Cytochrome P450 2D6 (P10635 whole entry): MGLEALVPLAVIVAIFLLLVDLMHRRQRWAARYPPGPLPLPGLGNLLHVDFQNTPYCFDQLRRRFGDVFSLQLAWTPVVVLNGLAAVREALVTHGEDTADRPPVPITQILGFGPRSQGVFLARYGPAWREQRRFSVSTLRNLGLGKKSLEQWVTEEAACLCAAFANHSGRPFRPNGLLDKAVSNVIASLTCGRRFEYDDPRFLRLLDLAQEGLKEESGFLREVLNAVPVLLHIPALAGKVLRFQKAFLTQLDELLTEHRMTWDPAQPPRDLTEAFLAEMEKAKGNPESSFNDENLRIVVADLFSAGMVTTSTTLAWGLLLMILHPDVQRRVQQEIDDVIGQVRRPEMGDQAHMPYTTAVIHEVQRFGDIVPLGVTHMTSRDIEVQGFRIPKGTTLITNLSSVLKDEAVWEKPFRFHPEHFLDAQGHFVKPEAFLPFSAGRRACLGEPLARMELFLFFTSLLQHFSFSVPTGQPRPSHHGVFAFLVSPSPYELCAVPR

Cytochrome P450 2C9 = Cytochrome P450 2C9 (Homo sapiens, UniProt P11712); experiment: Inhibition of CYP2C9 in human liver microsomes; type: ADME, Microsome; how it was run: as §3
[10] = Permeability from apical to basolateral side in human Caco-2 cells at pH 7.4; type: ADME, cell-based; settings: Caco-2, pH 7.4, read-out: permeability
How it was run: (§4)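 Caco-2 monolayers at pH 7.4. Bidirectional transport was measured from apical to basolateral and from basolateral to apical. Apparent permeability was reported in cm/s.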

[11] = Permeability from basolateral to apical side in human Caco-2 cells at pH 7.4; type: ADME, cell-based; settings: Caco-2, pH 7.4, read-out: permeability; how it was run: as §4
[12] = Protein binding in Beagle dog plasma by equilibrium dialysis; type: ADME, cell-free, Canis lupus familiaris; settings: read-out: PPB (converted)
How it was run: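 Tritium-labelled compound at 500 ng/mL in male beagle dog or male human plasma. Bound fraction was determined by equilibrium dialysis.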

[13] = Plasma clearance in Beagle dog at 3 mg/kg, iv; type: ADME, organism-based, Canis lupus familiaris; set-up: dose 3 mg/kg, route intravenous
How it was run: (§5)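 Male beagles; single 30 min intravenous infusion at 3 mg/kg. Plasma clearance, steady-state volume of distribution, elimination half-life and AUC were derived from the plasma concentration–time profile.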

[14] = Volume of distribution at steady state in Beagle dog at 3 mg/kg, iv; type: ADME, organism-based, Canis lupus familiaris; set-up: dose 3 mg/kg, route intravenous; settings: in vivo, read-out: Vdss; how it was run: as §5
[15] = Half life in Beagle dog at 3 mg/kg, iv; type: ADME, organism-based, Canis lupus familiaris; set-up: dose 3 mg/kg, route intravenous; settings: in vivo; how it was run: as §5
[16] = AUC in Beagle dog at 3 mg/kg, iv; type: ADME, organism-based, Canis lupus familiaris; set-up: dose 3 mg/kg, route intravenous; settings: plasma; how it was run: as §5
[17] = Cmax in Beagle dog at 3 mg/kg, po; type: ADME, organism-based, Canis lupus familiaris; set-up: dose 3 mg/kg, route oral; settings: in vivo
How it was run: (§6)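 Male beagles dosed orally at 3 mg/kg. Cmax, Tmax, half-life and AUC were taken from plasma levels.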

[18] = Tmax in Beagle dog at 3 mg/kg, po; type: ADME, organism-based, Canis lupus familiaris; set-up: dose 3 mg/kg, route oral; settings: in vivo; how it was run: as §6
[19] = Half life in Beagle dog at 3 mg/kg, po; type: ADME, organism-based, Canis lupus familiaris; set-up: dose 3 mg/kg, route oral; settings: in vivo; how it was run: as §6
[20] = AUC in Beagle dog at 3 mg/kg, po; type: ADME, organism-based, Canis lupus familiaris; set-up: dose 3 mg/kg, route oral; settings: plasma; how it was run: as §6
[21] = Oral bioavailability in Beagle dog at 3 mg/kg; type: ADME, organism-based, Canis lupus familiaris; settings: in vivo; how it was run: as §6
Canis familiaris [22] = experiment: Plasma concentration in Beagle dog at 1.9 mg/kg, iv; type: ADME, organism-based, Canis lupus familiaris; set-up: dose 1.9 mg/kg, route intravenous; settings: in vivo
Canis familiaris [23] = experiment: Plasma concentration in Beagle dog at 6.3 mg/kg, iv; type: ADME, organism-based, Canis lupus familiaris; set-up: dose 6.3 mg/kg, route intravenous; settings: in vivo
Canis familiaris [24] = organism: Canis familiaris; experiment: Antiarrhythmic activity in Beagle dog prolongation of atrial effective refractory period at steady state plasma concentrations of 4.6 uM; type: functional, Canis lupus familiaris, Heart
Canis familiaris [25] = organism: Canis familiaris; experiment: Antiarrhythmic activity in Beagle dog prolongation of atrial effective refractory period at steady state plasma concentrations of 23 uM; type: functional, Canis lupus familiaris, Heart
Canis familiaris [26] = experiment: Antiarrhythmic activity in Beagle dog atrial/ventricular tachypacing model assessed as decrease in atrial fibrillation at 3 mg/kg, po after 5 to 10 mins; type: functional, Canis lupus familiaris, Heart; set-up: scale not given: the % may be the effect or the level left
Canis familiaris [27] = experiment: Antiarrhythmic activity in Beagle dog atrial/ventricular tachypacing model assessed as decrease in atrial fibrillation at 3 mg/kg, po; type: functional, Canis lupus familiaris, Heart; set-up: scale not given: the % may be the effect or the level left
Canis familiaris [28] = experiment: Antiarrhythmic activity in Beagle dog atrial/ventricular tachypacing model assessed as decrease in total atrial fibrillation at 3 mg/kg, po; type: functional, Canis lupus familiaris, Heart; set-up: scale not given: the % may be the effect or the level left
[29] = molecular target: Voltage-dependent L-type calcium channel subunit alpha-1D (Homo sapiens, UniProt Q01668); experiment: Inhibition of Cav1.3 expressed in HEK cells by patch-clamp technique
[30] = molecular target: Voltage-dependent L-type calcium channel subunit alpha-1C (Homo sapiens, UniProt Q13936); experiment: Inhibition of Cav1.2 expressed in HEK cells by patch-clamp technique
Chain of Voltage-dependent L-type calcium channel subunit alpha-1C (Q13936 whole entry): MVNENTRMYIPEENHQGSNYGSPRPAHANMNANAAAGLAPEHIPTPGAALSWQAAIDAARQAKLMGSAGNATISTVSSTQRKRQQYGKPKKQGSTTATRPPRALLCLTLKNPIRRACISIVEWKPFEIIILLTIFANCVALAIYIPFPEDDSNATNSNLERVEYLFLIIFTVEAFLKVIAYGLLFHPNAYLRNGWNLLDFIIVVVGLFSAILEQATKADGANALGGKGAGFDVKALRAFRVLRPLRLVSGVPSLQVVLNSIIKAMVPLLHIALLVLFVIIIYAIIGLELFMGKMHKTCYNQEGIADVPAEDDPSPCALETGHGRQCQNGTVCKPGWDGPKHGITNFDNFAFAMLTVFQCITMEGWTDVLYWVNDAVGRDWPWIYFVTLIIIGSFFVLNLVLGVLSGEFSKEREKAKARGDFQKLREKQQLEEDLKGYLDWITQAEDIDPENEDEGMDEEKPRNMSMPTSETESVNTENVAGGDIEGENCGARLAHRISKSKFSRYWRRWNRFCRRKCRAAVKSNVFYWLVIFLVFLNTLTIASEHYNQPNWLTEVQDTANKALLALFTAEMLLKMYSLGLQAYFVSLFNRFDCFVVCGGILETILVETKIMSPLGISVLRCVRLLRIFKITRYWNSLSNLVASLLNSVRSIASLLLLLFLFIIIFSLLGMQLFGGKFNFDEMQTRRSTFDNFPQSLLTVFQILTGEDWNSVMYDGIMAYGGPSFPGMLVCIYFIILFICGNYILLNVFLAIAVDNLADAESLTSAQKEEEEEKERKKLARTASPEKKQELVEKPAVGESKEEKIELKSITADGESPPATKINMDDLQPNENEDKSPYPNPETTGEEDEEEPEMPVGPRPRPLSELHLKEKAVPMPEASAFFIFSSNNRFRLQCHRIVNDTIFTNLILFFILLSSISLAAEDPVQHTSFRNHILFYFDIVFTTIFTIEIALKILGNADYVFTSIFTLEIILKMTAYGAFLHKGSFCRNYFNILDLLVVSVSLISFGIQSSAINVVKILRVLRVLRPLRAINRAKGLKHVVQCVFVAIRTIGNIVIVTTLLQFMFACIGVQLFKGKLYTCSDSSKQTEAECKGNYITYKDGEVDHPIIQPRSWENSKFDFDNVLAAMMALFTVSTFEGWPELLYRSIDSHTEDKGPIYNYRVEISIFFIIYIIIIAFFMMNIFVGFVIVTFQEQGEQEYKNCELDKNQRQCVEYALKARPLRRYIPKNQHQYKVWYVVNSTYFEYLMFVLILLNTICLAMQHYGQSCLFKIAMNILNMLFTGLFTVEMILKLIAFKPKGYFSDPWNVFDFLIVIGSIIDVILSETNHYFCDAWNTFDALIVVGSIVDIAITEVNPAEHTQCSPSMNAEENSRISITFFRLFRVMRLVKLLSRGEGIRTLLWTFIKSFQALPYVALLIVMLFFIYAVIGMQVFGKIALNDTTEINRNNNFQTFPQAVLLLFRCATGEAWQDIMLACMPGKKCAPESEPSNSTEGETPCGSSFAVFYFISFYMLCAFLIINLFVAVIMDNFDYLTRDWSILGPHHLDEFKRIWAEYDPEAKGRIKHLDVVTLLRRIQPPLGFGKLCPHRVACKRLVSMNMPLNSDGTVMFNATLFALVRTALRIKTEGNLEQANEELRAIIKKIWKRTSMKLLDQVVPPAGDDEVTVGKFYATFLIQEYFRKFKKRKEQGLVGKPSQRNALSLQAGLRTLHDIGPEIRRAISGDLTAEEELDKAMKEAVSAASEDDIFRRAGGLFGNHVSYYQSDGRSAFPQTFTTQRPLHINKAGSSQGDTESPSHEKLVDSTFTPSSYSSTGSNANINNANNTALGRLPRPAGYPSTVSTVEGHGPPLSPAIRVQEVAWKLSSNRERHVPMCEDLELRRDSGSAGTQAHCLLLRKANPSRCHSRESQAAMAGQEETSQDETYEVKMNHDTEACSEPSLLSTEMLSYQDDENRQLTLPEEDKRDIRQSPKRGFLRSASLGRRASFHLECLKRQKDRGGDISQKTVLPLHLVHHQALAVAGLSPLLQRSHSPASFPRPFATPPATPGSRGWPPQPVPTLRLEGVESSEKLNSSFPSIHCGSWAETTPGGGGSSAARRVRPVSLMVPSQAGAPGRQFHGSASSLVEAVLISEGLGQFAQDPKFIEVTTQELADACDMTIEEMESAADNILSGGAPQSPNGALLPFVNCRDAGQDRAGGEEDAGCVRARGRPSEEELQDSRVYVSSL

Q: Which results are given for COc1ccc(CCN2C(=O)N(NS(=O)(=O)Cc3cccnc3)C[C@@H]2c2ccc(OC)cc2)cc1?
A: IC50 [1]: 0.6 µM; solubility [2]: 23 µg/mL (≈ 46.3 µM); half-life [3]: 3 min; inhibition at 3 µM (CYP3A4): 90%

Q: Which results are given for COc1ccc(CCN2C(=O)N(NS(C)(=O)=O)C[C@@H]2c2ccc(OC)cc2)cc1?
A: IC50 [1]: 0.33 µM; IC50 [4]: 26.7 µM; solubility [2]: 100 µg/mL (≈ 238 µM); half-life [3]: 16 min; inhibition at 3 µM (CYP3A4): 50%

Q: Which IC50 [1] does the source give for COc1ccc(CCN2C(=O)N(NS(C)(=O)=O)C[C@H]2c2ccc(OC)cc2)cc1 here?
A: 0.48 µM

Q: And the IC50 [4]?
A: 15.1 µM

Q: And the solubility [2]?
A: 65 µg/mL (≈ 155 µM)

Q: And the half-life [3]?
A: 30 min

Q: And the inhibition at 3 µM (CYP3A4)?
A: 45%

Q: What about the IC50 [5] of the same molecule?
A: > 30 µM

Q: And the IC50 [6]?
A: 2.66 µM

Q: And the IC50 [7]?
A: 1.41 µM

Q: And the IC50 [8]?
A: 3.87 µM

Q: And the half-life [9]?
A: 11 min

Q: And the IC50 (Cytochrome P450 3A4)?
A: 37 µM

Q: What about the IC50 (Cytochrome P450 2D6) of the same molecule?
A: 180 µM

Q: And the IC50 (Cytochrome P450 2C9)?
A: 47 µM

Q: And the Papp A→B [10]?
A: 40 ×10⁻⁶ cm/s

Q: And the Papp B→A [11]?
A: 39 ×10⁻⁶ cm/s

Q: What about the fraction unbound [12] of the same molecule?
A: 0.1

Q: What about the clearance [13] of the same molecule?
A: 23 mL/min/kg

Q: And the Vd [14]?
A: 2.2 L/kg

Q: And the half-life [15]?
A: 72 min

Q: And the AUC [16]?
A: 2410 ng·h/mL

Q: And the Cmax [17]?
A: 469 ng/mL

Q: And the Tmax [18]?
A: 60 min

Q: And the half-life [19]?
A: 102 min

Q: And the AUC [20]?
A: 1990 ng·h/mL

Q: And the bioavailability [21]?
A: 82%

Q: What about the concentration (Canis familiaris [22]) of the same molecule?
A: 4.6 µM

Q: What about the concentration (Canis familiaris [23]) of the same molecule?
A: 23 µM

Q: What about the Activity (Canis familiaris [24]) of the same molecule?
A: 12%

Q: And the Activity (Canis familiaris [25])?
A: 17%

Q: What about the Activity (Canis familiaris [26]) of the same molecule?
A: 63%

Q: What about the Activity (Canis familiaris [27]) of the same molecule?
A: 55%

Q: What about the Activity (Canis familiaris [28]) of the same molecule?
A: 52%

Q: What about the IC50 [29] of the same molecule?
A: 23.4 µM

Q: What about the IC50 [30] of the same molecule?
A: > 30 µM

Q: Which results are given for COc1ccc(CCN2C(=O)N(NS(=O)(=O)Cc3ccccc3)C[C@@H]2c2ccc(OC)cc2)cc1?
A: IC50 [1]: 0.34 µM; IC50 [4]: 4.4 µM; solubility [2]: 1 µg/mL (≈ 2.02 µM); half-life [3]: 3 min; inhibition at 3 µM (CYP3A4): 82%

Q: For COc1ccc(CCCN2C(=O)N(NS(C)(=O)=O)C[C@H]2c2ccc(OC)cc2)cc1, which IC50 [1] is on record?
A: 0.56 µM

Q: What about the IC50 [4] of the same molecule?
A: 14.3 µM

Q: And the solubility [2]?
A: 15 µg/mL (≈ 34.6 µM)

Q: And the half-life [3]?
A: 12 min

Q: What about the inhibition at 3 µM (CYP3A4) of the same molecule?
A: 50%

Q: Which IC50 [1] does the source give for CCOc1ccc(CCN2C(=O)N(NS(C)(=O)=O)C[C@@H]2c2ccc(OC)cc2)cc1 here?
A: 0.77 µM

Q: What about the solubility [2] of the same molecule?
A: 43 µg/mL (≈ 99.2 µM)

Q: What about the half-life [3] of the same molecule?
A: 17 min

Q: And the inhibition at 3 µM (CYP3A4)?
A: 4%

Q: Which IC50 [1] does the source give for COc1ccc(CCN2C(=O)N(NS(=O)(=O)CC#N)C[C@@H]2c2ccc(OC)cc2)cc1 here?
A: 0.23 µM

Q: What about the IC50 [4] of the same molecule?
A: 33 µM

Q: What about the solubility [2] of the same molecule?
A: 100 µg/mL (≈ 225 µM)

Q: And the half-life [3]?
A: 21 min

Q: And the inhibition at 3 µM (CYP3A4)?
A: 7%

Q: What does the source list for COc1ccc(CCN2C(=O)N(NS(=O)(=O)CF)C[C@@H]2c2ccc(OC)cc2)cc1?
A: IC50 [1]: 0.9 µM; IC50 [4]: 28.3 µM; solubility [2]: 100 µg/mL (≈ 229 µM); half-life [3]: 13 min; inhibition at 3 µM (CYP3A4): 0%
